In PubChem BioAssay AID624411 (The Scripps Research Institute Molecular Screening Center, 2012) one finds IC50 data, which are given here for 1 molecule.

Calls of active or inactive are those of the source.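 Rule for the calls: active = compounds blocking BCL-xL binding with IC50 of 10 µM or lower; inactive = the rest.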

For the assay, the target named is Bcl-2-like protein 1 (Homo sapiens) (UniProt Q07817). In words: Bcl-xL binding to Bim BH3 peptide, probe test – biochemical, fluorescence polarization, probe report, counter-screen for MCL1-BIM inhibitor project, late-stage follow-up (AID 624411). To be noted: GST-BCL-xL / FITC-Bim BH3 fluorescence polarization. An outline of the steps:
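Assay system: Purified GST-Bcl-xL fusion protein, human Bcl-xL | Quantity: 12.5 nM GST-Bcl-xL | Also added: FITC-labelled Bim BH3 peptide probe at 4 nM | Schedule: Compound incubation 20 min at room temperature | Detection: Fluorescence polarization in millipolarization (mP) units | Evaluation: IC50 from fitted inhibition curve | Controls: DMSO and unlabeled Bim-BH3 peptide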

Sequence of Bcl-2-like protein 1 (Homo sapiens) (Q07817 whole entry, looked up, the tested form may be a part): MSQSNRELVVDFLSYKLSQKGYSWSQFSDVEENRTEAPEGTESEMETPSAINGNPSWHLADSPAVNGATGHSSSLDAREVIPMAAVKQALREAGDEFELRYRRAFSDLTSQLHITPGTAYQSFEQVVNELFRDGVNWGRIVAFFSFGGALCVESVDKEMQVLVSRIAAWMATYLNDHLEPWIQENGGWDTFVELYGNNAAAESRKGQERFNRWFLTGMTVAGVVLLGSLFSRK

With `CCN1CCN(C(c2ccc(C(F)(F)F)cc2)c2ccc3cccnc3c2O)CC1` (stereo unspecified), the IC50 – broadly, the concentration needed to halve the response being measured – was > 40 µM (inactive).
